# Measured values as given in ChEMBL document CHEMBL1131141, “Novel 1,1,3-trioxo-2H,4H-thieno[3,4-e][1,2,4]thiadiazine derivatives as non-nucleoside reverse transcriptase inhibitors that inhibit human immunodeficiency virus type 1 replication” (J Med Chem, 1998).
# Key:
# [1] = tested on: MT4; experiment: Dose required to reduce the viability of mock-infected cells by 50%, determined by MTT method.; format: functional; settings: Homo sapiens
# Method in brief: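 Mock-infected MT-4 cells; value is the dose lowering cell viability by 50%, read out by MTT assay. Mean of at least two separate experiments.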
# [2] = tested on: MT4; experiment: Dose required to achieve 50% protection of MT-4 cells from HIV-1(IIIB) induced cytopathogenicity, determined by […] method.; format: functional, cell-based; settings: Homo sapiens
# Method in brief: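 MT-4 cells infected with HIV-1(IIIB); value is the dose giving 50% protection against virus-induced cytopathogenicity, read out by MTT viability assay. Mean of at least two separate experiments.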
# [3] = tested on: Human immunodeficiency virus 1; experiment: Selectivity index was measured as the ratio of CC50(HIV-1) to that of EC50(HIV-1); SI Selectivity Index; format: functional
# [4] = Selectivity index was measured as the ratio of CC50(HIV-1) to that of EC50(HIV-1); format: functional
Compound,CC50 [1],EC50 [2],SI [3],SI [4]
Cc1ccnc2c1NC(=O)c1cccnc1N2C1CC1 [NEVIRAPINE],683 µM,0.03 µM,22800,
CCN1C(=O)N(Cc2cccc(Cl)c2)S(=O)(=O)c2cscc21,> 701 µM,2.1 µM,>334,
CN1C(=O)N(Cc2c(Cl)cccc2Cl)S(=O)(=O)c2cscc21,528 µM,> 528 µM,<1,
N#CCN1C(=O)N(Cc2cccc(Br)c2)S(=O)(=O)c2cscc21,68.6 µM,0.09 µM,762,
N#CCN1C(=O)N(Cc2cccc(F)c2)S(=O)(=O)c2cscc21,93.6 µM,0.05 µM,1872,
CN1C(=O)N(Cc2ccc(Cl)cc2)S(=O)(=O)c2cscc21,417 µM,> 417 µM,<1,
N#CCN1C(=O)N(Cc2ccccc2)S(=O)(=O)c2cscc21,503 µM,0.9 µM,559,
CCN1C(=O)N(Cc2ccccc2Cl)S(=O)(=O)c2cscc21,605 µM,7.3 µM,83,
N#CCN1C(=O)N(Cc2cccnc2)S(=O)(=O)c2cscc21,> 150 µM,0.2 µM,>750,
O=C1N(Cc2ccccc2)c2cscc2S(=O)(=O)N1CCc1ccccc1,226 µM,10.9 µM,21,
O=C1N(Cc2ccccc2Cl)c2cscc2S(=O)(=O)N1Cc1ccccc1,> 119 µM,0.1 µM,>1190,
O=C1N(Cc2ccccc2)c2cscc2S(=O)(=O)N1Cc1ccccn1,166 µM,0.4 µM,415,
O=C1N(Cc2ccccc2)c2cscc2S(=O)(=O)N1Cc1ccccc1,> 650 µM,2.2 µM,>296,
CN1C(=O)N(Cc2ccccc2)S(=O)(=O)c2cscc21,528 µM,2.7 µM,196,
N#CCN1C(=O)N(CCc2ccccc2)S(=O)(=O)c2cscc21,40.3 µM,3.6 µM,11,
CN1C(=O)N(Cc2ccccc2Cl)S(=O)(=O)c2cscc21,446 µM,> 446 µM,<1,
CCCN1C(=O)N(Cc2ccccc2)S(=O)(=O)c2ccsc21,403 µM,> 403 µM,,
N#CCN1C(=O)N(Cc2cccc(Cl)c2)S(=O)(=O)c2cscc21,> 340 µM,0.09 µM,>3778,
CN1C(=O)N(Cc2ccccc2)S(=O)(=O)c2ccsc21,> 811 µM,> 811 µM,,
N#CCN1C(=O)N(Cc2cc(F)cc(F)c2)S(=O)(=O)c2cscc21,102 µM,0.3 µM,340,

Compound,CC50 [1],EC50 [2],SI [3],SI [4]
O=C1N(Cc2cccc(Cl)c2)c2cscc2S(=O)(=O)N1Cc1ccccc1,> 119 µM,0.8 µM,>149,
CCN1C(=O)N(CCc2ccccc2)S(=O)(=O)c2cscc21,330 µM,8.6 µM,38,
CCN1C(=O)N(Cc2ccccc2)S(=O)(=O)c2nn(C)cc21,321 µM,> 321 µM,<1,
CN1C(=O)N(Cc2ccccc2)S(=O)(=O)c2nn(C)cc21,498 µM,> 498 µM,<1,
N#CCN1C(=O)N(Cc2ccccc2)S(=O)(=O)c2ccsc21,219 µM,3 µM,73,
CCN1C(=O)N(Cc2ccccc2)S(=O)(=O)c2ccsc21,374 µM,20.5 µM,18,
Cc1cn([C@H]2C[C@H](N=[N+]=[N-])[C@@H](CO)O2)c(=O)[nH]c1=O [ZIDOVUDINE],35.6 µM,0.0007 µM,,50600
CCN1C(=O)N(Cc2c(Cl)cccc2Cl)S(=O)(=O)c2cscc21,74.1 µM,> 74.1 µM,<1,
CCN1C(=O)N(Cc2ccc(Cl)cc2)S(=O)(=O)c2cscc21,273 µM,> 273 µM,<1,
N#CCN1C(=O)N(Cc2ccccc2)S(=O)(=O)c2sc(Cl)cc21,152 µM,24.5 µM,6,
CCN1C(=O)N(Cc2ccccc2)S(=O)(=O)c2cscc21,> 775 µM,2.5 µM,>310,
O=C1N(Cc2ccc(Cl)cc2)c2cscc2S(=O)(=O)N1Cc1ccccc1,18.6 µM,1.4 µM,13,
C#CCN1C(=O)N(Cc2ccccc2)S(=O)(=O)c2cscc21,> 376 µM,1 µM,>376,
O=C1N(Cc2ccccc2)c2cc(Cl)sc2S(=O)(=O)N1Cc1ccccc1,> 119 µM,4.5 µM,>26,
CN1C(=O)N(Cc2cccc(Cl)c2)S(=O)(=O)c2cscc21,> 729 µM,7.6 µM,>96,
N#CCN1C(=O)N(Cc2ccccn2)S(=O)(=O)c2cscc21,> 374 µM,1.1 µM,>340,
CCOC(=O)CN1C(=O)N(Cc2ccccc2)S(=O)(=O)c2cscc21,130 µM,7.4 µM,18,
CCN1C(=O)N(Cc2ccccn2)S(=O)(=O)c2cscc21,> 387 µM,41.4 µM,>9,
C#CCN1C(=O)N(Cc2cccc(Cl)c2)S(=O)(=O)c2cscc21,65.7 µM,0.1 µM,657,
O=C1N(Cc2ccccc2)c2sccc2S(=O)(=O)N1Cc1ccccc1,> 650 µM,8.3 µM,>78,
